In ChEMBL document CHEMBL1157665, “Novel 4-thiazolidinone derivatives as potential antifungal and antibacterial drugs” (2010):
In brackets after ≈: the same amount, converted by molar mass.

Experiments:
Aspergillus niger [1] = assay: Antifungal activity against Aspergillus niger ATCC 6275 after 72 hrs by serial sub-cultivation method; format: functional; conditions: ATCC 6275, 72 h
Procedure, shortened: (§1)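 MFC was found by serial sub-cultivation of 2 µl into plates holding 100 µl broth per well, then incubation 72 h at 28 °C. MFC is the lowest concentration with no visible growth, taken as 99.5% killing of the original inoculum. Spore inocula came from malt agar cultures washed with 0.85% saline and 0.1% Tween 80.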

Aspergillus versicolor [2] = assay: Antifungal activity against Aspergillus versicolor ATCC 11730 after 72 hrs by serial dilution method; format: functional; conditions: ATCC 11730, 72 h
Procedure, shortened: (§2)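 Fungi were kept on malt agar at 4 °C and sub-cultured monthly. Spores were washed off the agar with sterile 0.85% saline containing 0.1% Tween 80 (v/v). Modified microdilution in 96-well plates. MIC is the lowest concentration with no visible growth under the binocular microscope. Inoculum checked on malt agar for contamination and validity.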

Aspergillus versicolor [3] = assay: Antifungal activity against Aspergillus versicolor ATCC 11730 after 72 hrs by serial sub-cultivation method; format: functional; conditions: ATCC 11730, 72 h; procedure, shortened: as §1
Aspergillus flavus [4] = assay: Antifungal activity against Aspergillus flavus ATCC 9643 after 72 hrs by serial dilution method; format: functional; conditions: ATCC 9643, 72 h; procedure, shortened: as §2
Aspergillus flavus [5] = assay: Antifungal activity against Aspergillus flavus ATCC 9643 after 72 hrs by serial sub-cultivation method; format: functional; conditions: ATCC 9643, 72 h; procedure, shortened: as §1
Fulvia fulva [6] = assay: Antifungal activity against Fulvia fulva TK 5318 after 72 hrs by serial dilution method; format: functional; conditions: TK 5318, 72 h; procedure, shortened: as §2
Fulvia fulva [7] = assay: Antifungal activity against Fulvia fulva TK 5318 after 72 hrs by serial sub-cultivation method; format: functional; conditions: TK 5318, 72 h; procedure, shortened: as §1
Talaromyces funiculosus [8] = assay: Antifungal activity against Penicillium funiculosum ATCC 36839 after 72 hrs by serial dilution method; format: functional; conditions: ATCC 36839, 72 h; procedure, shortened: as §2
Talaromyces funiculosus [9] = assay: Antifungal activity against Penicillium funiculosum ATCC 36839 after 72 hrs by serial sub-cultivation method; format: functional; conditions: ATCC 36839, 72 h; procedure, shortened: as §1
Penicillium ochrochloron [10] = assay: Antifungal activity against Penicillium ochrochloron ATCC 9112 after 72 hrs by serial dilution method; format: functional; conditions: ATCC 9112, 72 h; procedure, shortened: as §2
Penicillium ochrochloron [11] = assay: Antifungal activity against Penicillium ochrochloron ATCC 9112 after 72 hrs by serial sub-cultivation method; format: functional; conditions: ATCC 9112, 72 h; procedure, shortened: as §1
Trichoderma viride [12] = assay: Antifungal activity against Trichoderma viride IAM 5061 after 72 hrs by serial dilution method; format: functional; conditions: IAM 5061, 72 h; procedure, shortened: as §2
Trichoderma viride [13] = assay: Antifungal activity against Trichoderma viride IAM 5061 after 72 hrs by serial sub-cultivation method; format: functional; conditions: IAM 5061, 72 h; procedure, shortened: as §1
Aspergillus niger [14] = assay: Antifungal activity against Aspergillus niger ATCC 6275 after 72 hrs by serial dilution method; format: functional; conditions: ATCC 6275, 72 h; procedure, shortened: as §2
Aspergillus fumigatus [15] = assay: Antifungal activity against Aspergillus fumigatus plant isolate after 72 hrs by serial dilution method
Aspergillus fumigatus [16] = assay: Antifungal activity against Aspergillus fumigatus plant isolate after 72 hrs by serial sub-cultivation method
Bacillus cereus [17] = assay: Antibacterial activity against Bacillus cereus clinical isolate after 24 hrs; format: functional
Procedure, shortened: (§3)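 Broth microdilution MIC in 96-well plates. Compounds in LB broth with bacterial inoculum of 1.0 × 10^4 cfu per well, from suspensions adjusted with sterile saline to 1.0 × 10⁵ CFU/ml. Incubated 24 h at […] as printed. MIC taken as the lowest concentration with no visible growth under the binocular microscope. OD at 655 nm also read against blank. Streptomycin and ampicillin as positive controls. Duplicate, repeated three times.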

Bacillus cereus [18] = assay: Antibacterial activity against Bacillus cereus clinical isolate after 72 hrs by serial sub-cultivation method; format: functional
Procedure, shortened: (§4)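 MBC was found by serial sub-cultivation of 2 µl from the MIC wells into plates holding 100 µl broth per well, then incubation for 72 h. MBC is the lowest concentration with no visible growth, i.e. 99.5% killing of the original inoculum. Bacterial inoculum was 1.0 × 10^4 cfu per well in LB broth. Duplicate, repeated three times.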

Micrococcus flavus [19] = assay: Antibacterial activity against Micrococcus flavus ATCC 10240 after 24 hrs; format: functional; conditions: ATCC 10240, 24 h; procedure, shortened: as §3
Micrococcus flavus [20] = assay: Antibacterial activity against Micrococcus flavus ATCC 10240 after 72 hrs by serial sub-cultivation method; format: functional; conditions: ATCC 10240, 72 h; procedure, shortened: as §4
Staphylococcus aureus [21] = assay: Antibacterial activity against Staphylococcus aureus ATCC 6538 after 24 hrs; format: functional; conditions: ATCC 6538, 24 h; procedure, shortened: as §3
Staphylococcus aureus [22] = assay: Antibacterial activity against Staphylococcus aureus ATCC 6538 after 72 hrs by serial sub-cultivation method; format: functional; conditions: ATCC 6538, 72 h; procedure, shortened: as §4
Escherichia coli [23] = assay: Antibacterial activity against Escherichia coli ATCC 35210 after 24 hrs; format: functional; conditions: ATCC 35210, 24 h; procedure, shortened: as §3
Escherichia coli [24] = assay: Antibacterial activity against Escherichia coli ATCC 35210 after 72 hrs by serial sub-cultivation method; format: functional; conditions: ATCC 35210, 72 h; procedure, shortened: as §4
Pseudomonas aeruginosa [25] = assay: Antibacterial activity against Pseudomonas aeruginosa ATCC 27853 after 24 hrs; format: functional; conditions: ATCC 27853, 24 h; procedure, shortened: as §3
Pseudomonas aeruginosa [26] = assay: Antibacterial activity against Pseudomonas aeruginosa ATCC 27853 after 72 hrs by serial sub-cultivation method; format: functional; conditions: ATCC 27853, 72 h; procedure, shortened: as §4
Proteus mirabilis [27] = assay: Antibacterial activity against Proteus mirabilis after 24 hrs; format: functional; procedure, shortened: as §3
Proteus mirabilis [28] = assay: Antibacterial activity against Proteus mirabilis after 72 hrs by serial sub-cultivation method; format: functional; procedure, shortened: as §4
Salmonella typhimurium [29] = assay: Antibacterial activity against Salmonella Typhimurium ATCC 13311 after 24 hrs; format: functional, Salmonella enterica subsp. enterica serovar Typhimurium; conditions: Salmonella enterica, ATCC 13311, 24 h; procedure, shortened: as §3
Salmonella typhimurium [30] = assay: Antibacterial activity against Salmonella Typhimurium ATCC 13311 after 72 hrs by serial sub-cultivation method; format: functional, Salmonella enterica subsp. enterica serovar Typhimurium; conditions: Salmonella enterica, ATCC 13311, 72 h; procedure, shortened: as §4
Listeria monocytogenes [31] = assay: Antibacterial activity against Listeria monocytogenes NCTC 7973 after 24 hrs; format: functional; conditions: NCTC 7973, 24 h; procedure, shortened: as §3
Listeria monocytogenes [32] = assay: Antibacterial activity against Listeria monocytogenes NCTC 7973 after 72 hrs by serial sub-cultivation method; format: functional; conditions: NCTC 7973, 72 h; procedure, shortened: as §4

SMILES | MFC (Aspergillus niger [1]) [µM] | MIC (Aspergillus versicolor [2]) [µM] | MFC (Aspergillus versicolor [3]) [µM] | MIC (Aspergillus flavus [4]) [µM] | MFC (Aspergillus flavus [5]) [µM] | MIC (Fulvia fulva [6]) [µM] | MFC (Fulvia fulva [7]) [µM] | MIC (Talaromyces funiculosus [8]) [µM] | MFC (Talaromyces funiculosus [9]) [µM] | MIC (Penicillium ochrochloron [10]) [µM] | MFC (Penicillium ochrochloron [11]) [µM] | MIC (Trichoderma viride [12]) [µM] | MFC (Trichoderma viride [13]) [µM] | MIC (Aspergillus niger [14]) [µM] | MIC (Aspergillus fumigatus [15]) [µM] | MFC (Aspergillus fumigatus [16]) [µM] | also measured
c1ccc(-c2ccc(C(c3ccccc3)n3ccnc3)cc2)cc1 (stereo not drawn) [BIFONAZOLE] | 640 (≈ 199 µg/mL) | 320 (≈ 99.3 µg/mL) | 640 (≈ 199 µg/mL) | 480 (≈ 149 µg/mL) | 640 (≈ 199 µg/mL) | 320 (≈ 99.3 µg/mL) | 640 (≈ 199 µg/mL) | 640 (≈ 199 µg/mL) | 800 (≈ 248 µg/mL) | 480 (≈ 149 µg/mL) | 640 (≈ 199 µg/mL) | 640 (≈ 199 µg/mL) | 800 (≈ 248 µg/mL) | 480 (≈ 149 µg/mL) | 480 (≈ 149 µg/mL) | 640 (≈ 199 µg/mL) | 
CC(=O)N1CCN(c2ccc(OCC3COC(Cn4ccnc4)(c4ccc(Cl)cc4Cl)O3)cc2)CC1 (stereo not drawn) [KETOCONAZOLE] | 950 (≈ 505 µg/mL) | 380 (≈ 202 µg/mL) | 950 (≈ 505 µg/mL) | 2850 (≈ 1510 µg/mL) | 3800 (≈ 2020 µg/mL) | 380 (≈ 202 µg/mL) | 950 (≈ 505 µg/mL) | 380 (≈ 202 µg/mL) | 950 (≈ 505 µg/mL) | 3800 (≈ 2020 µg/mL) | 3800 (≈ 2020 µg/mL) | 4750 (≈ 2520 µg/mL) | 5700 (≈ 3030 µg/mL) | 380 (≈ 202 µg/mL) | 380 (≈ 202 µg/mL) | 950 (≈ 505 µg/mL) | 
CN[C@@H]1[C@H](O[C@H]2[C@H](O[C@H]3[C@H](O)[C@@H](O)[C@H](N=C(N)N)[C@@H](O)[C@@H]3N=C(N)N)O[C@@H](C)[C@]2(O)C=O)O[C@@H](CO)[C@H](O)[C@H]1O [STREPTOMYCIN] |  |  |  |  |  |  |  |  |  |  |  |  |  |  |  |  | MIC (Bacillus cereus [17]): 43 µM (≈ 25 µg/mL); MBC (Bacillus cereus [18]): 86 µM (≈ 50 µg/mL); MIC (Micrococcus flavus [19]): 86 µM (≈ 50 µg/mL); MBC (Micrococcus flavus [20]): 172 µM (≈ 100 µg/mL); MIC (Staphylococcus aureus [21]): 172 µM (≈ 100 µg/mL); MBC (Staphylococcus aureus [22]): 344 µM (≈ 200 µg/mL); MIC (Escherichia coli [23]): 172 µM (≈ 100 µg/mL); MBC (Escherichia coli [24]): 344 µM (≈ 200 µg/mL); MIC (Pseudomonas aeruginosa [25]): 172 µM (≈ 100 µg/mL); MBC (Pseudomonas aeruginosa [26]): 344 µM (≈ 200 µg/mL); MIC (Proteus mirabilis [27]): 172 µM (≈ 100 µg/mL); MBC (Proteus mirabilis [28]): 344 µM (≈ 200 µg/mL); MIC (Salmonella typhimurium [29]): 172 µM (≈ 100 µg/mL); MBC (Salmonella typhimurium [30]): 344 µM (≈ 200 µg/mL); MIC (Listeria monocytogenes [31]): 258 µM (≈ 150 µg/mL); MBC (Listeria monocytogenes [32]): 516 µM (≈ 300 µg/mL)
